{
  "source": "ChEMBL document CHEMBL1144659",
  "about": "“Structure-activity study of 2,3-benzodiazepin-4-ones noncompetitive AMPAR antagonists: identification of the 1-(4-amino-3-methylphenyl)-3,5-dihydro-7,8-ethylenedioxy-4H-2,3-benzodiazepin-4-one as neuroprotective agent” (Bioorg Med Chem, 2008)",
  "key": {"[1]": {"assay": "Antagonist activity at AMPA receptor in rat […] granule cells assessed as inhibition of kainate-induced calcium uptake after 30 mins", "assay_type": "functional, cell-based", "conditions": "0.5 h", "method_in_brief": "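Primary rat cerebellar granule neurons, preincubated 30 min with compounds in BSS (pH 7.3), then exposed at room temperature to 100 µM kainate in BSS with 10 µM glycine, 0.5 mM dithiothreitol and 45Ca2+ for 10 min. Washed with ice-cold BSS containing 5 mM EGTA, lysed in 0.6% Triton X-100, radioactivity counted. IC50 representative of three experiments.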"}, "Neuron": {"system": "Neuron", "assay": "Inhibition of kainate-induced C57BL/6N mouse hippocampal neurons excitotoxicity after 48 hrs by MTT assay", "assay_type": "functional, tissue-based", "conditions": "Hippocampus", "method_in_brief": "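E13 C57BL/6N mouse hippocampal cultures were given 30 µM kainate with the test compound at graded concentrations, in medium without glutamate. Exposure was 48 h at 37 °C. Viability was measured by MTT conversion (absorbance 570 nm), relative to untreated cells. IC50 values are representative of three independent experiments.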"}, "[2]": {"assay": "Displacement of [3H]CP-526427 from AMPA receptor in Sprague-Dawley rat fore brain by radioligand binding assay", "method_in_brief": "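Adult male Sprague-Dawley forebrain membranes at 0.5 mg protein/mL in 50 mM Tris·HCl pH 7.4. Compounds at various concentrations with 3 nM [3H]CP-526,427, 20 min at 30 °C. Filtration onto glass fiber filters, scintillation counting. Nonspecific binding taken with 10 µM unlabeled CP-526,427 or CP-465,022. Positive control was CP-465,022.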"}, "[3]": {"assay": "Excitotoxicity against C57BL/6N mouse hippocampal neurons after 48 hrs by MTT assay", "assay_type": "tissue-based", "conditions": "Neuron, Hippocampus", "method_in_brief": "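Primary hippocampal cultures from E13 C57BL/6N mouse embryos were grown on poly-L-lysine in Neurobasal/B27/BDNF medium. At 7 DIV they were exposed to kainate (5–500 µM) for 48 h at 37 °C, 5% CO2. Viability was read by MTT (4 h, absorbance 570 nm) as % of untreated cells. Five–six experiments, each in duplicate.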"}},
  "data": [
    {"smiles": "CC1=NN=C(c2ccc(N)cc2)c2cc3c(cc2C1)OCO3", "note": "[GYKI-52466]", "values": [
      {"measurement": "IC50", "setting": "[1]", "result": 22, "unit": "µM"},
      {"measurement": "IC50", "setting": "Neuron", "result": 10.8, "unit": "µM"},
      {"measurement": "IC50", "setting": "[2]", "result": 12.6, "unit": "µM"}
    ]},
    {"smiles": "CC(=O)N1N=C(c2ccc(N)cc2)c2cc3c(cc2C[C@H]1C)OCO3", "values": [
      {"measurement": "Activity", "setting": "Neuron", "result": "Dose-dependent effect"}
    ]},
    {"smiles": "Cc1cc(C2=NNC(=O)Cc3cc4c(cc32)OCCO4)ccc1N", "values": [
      {"measurement": "IC50", "setting": "[1]", "result": 6.4, "unit": "µM"},
      {"measurement": "IC50", "setting": "Neuron", "result": 1.6, "unit": "µM"},
      {"measurement": "IC50", "setting": "[2]", "result": 1.84, "unit": "µM"}
    ]},
    {"smiles": "COc1cc(C2=NNC(=O)Cc3cc4c(cc32)OCCO4)ccc1N", "values": [
      {"measurement": "IC50", "setting": "[1]", "result": 12, "unit": "µM"},
      {"measurement": "IC50", "setting": "[2]", "result": 81.1, "unit": "µM"}
    ]},
    {"smiles": "Nc1ccc(C2=NNC(=O)Cc3cc4c(cc32)OCCO4)cc1Cl", "values": [
      {"measurement": "IC50", "setting": "[1]", "result": 2, "unit": "µM"},
      {"measurement": "IC50", "setting": "[2]", "result": 2.05, "unit": "µM"}
    ]},
    {"smiles": "CNC(=O)N1N=C(c2ccc(N)cc2)c2cc3c(cc2CC1=O)OCO3", "values": [
      {"measurement": "IC50", "setting": "[1]", "result": 11, "unit": "µM"},
      {"measurement": "IC50", "setting": "[2]", "result": 12, "unit": "µM"}
    ]},
    {"smiles": "Cc1cc(C2=NNC(=O)Cc3cc4c(cc32)OCO4)ccc1N", "values": [
      {"measurement": "IC50", "setting": "[1]", "result": 2.5, "unit": "µM"},
      {"measurement": "IC50", "setting": "[2]", "result": 6.3, "unit": "µM"}
    ]},
    {"smiles": "Nc1ccc(C2=NNC(=O)Cc3cc4c(cc32)OCCO4)cc1", "values": [
      {"measurement": "IC50", "setting": "[1]", "result": 2.9, "unit": "µM"},
      {"measurement": "IC50", "setting": "[2]", "result": 9, "unit": "µM"}
    ]},
    {"smiles": "Nc1ccc(C2=NNC(=O)Cc3cc4c(cc32)OCO4)cc1", "values": [
      {"measurement": "IC50", "setting": "[1]", "result": 12, "unit": "µM"},
      {"measurement": "IC50", "setting": "[2]", "result": 32, "unit": "µM"}
    ]},
    {"smiles": "Cc1cc(C2=NNC(=O)C(C)c3cc4c(cc32)OCO4)ccc1N", "note": "(stereo not drawn)", "values": [
      {"measurement": "IC50", "setting": "[1]", "result": 18.8, "unit": "µM"},
      {"measurement": "IC50", "setting": "[2]", "result": 9.62, "unit": "µM"}
    ]},
    {"smiles": "Cc1cc(C2=NNC(=O)Cc3cc4c(cc32)OCCO4)cc(C)c1N", "values": [
      {"measurement": "IC50", "setting": "[1]", "result": "> 100", "unit": "µM"},
      {"measurement": "IC50", "setting": "[2]", "result": "> 100", "unit": "µM"}
    ]},
    {"smiles": "CNC(=O)N1N=C(c2ccc(N)cc2)c2cc3c(cc2C[C@H]1C)OCO3", "values": [
      {"measurement": "Activity", "setting": "Neuron", "result": "Dose-dependent effect"}
    ]},
    {"smiles": "CC1C(=O)NN=C(c2ccc(N)cc2)c2cc3c(cc21)OCO3", "note": "(stereo not drawn)", "values": [
      {"measurement": "IC50", "setting": "[1]", "result": 12, "unit": "µM"},
      {"measurement": "IC50", "setting": "[2]", "result": 12.9, "unit": "µM"}
    ]},
    {"smiles": "C=C(C)[C@H]1CN[C@H](C(=O)O)[C@H]1CC(=O)O", "note": "[KAINIC ACID]", "values": [
      {"measurement": "EC50", "setting": "[3]", "result": 17.3, "unit": "µM"}
    ]},
    {"smiles": "CC1C(=O)NN=C(c2ccc(N)cc2)c2cc3c(cc21)OCCO3", "note": "(stereo not drawn)", "values": [
      {"measurement": "IC50", "setting": "[2]", "result": 6.96, "unit": "µM"}
    ]},
    {"smiles": "COc1cc(C2=NNC(=O)Cc3cc4c(cc32)OCO4)ccc1N", "values": [
      {"measurement": "IC50", "setting": "[1]", "result": 31, "unit": "µM"},
      {"measurement": "IC50", "setting": "[2]", "result": "> 100", "unit": "µM"}
    ]},
    {"smiles": "CCC1C(=O)NN=C(c2ccc(N)c(C)c2)c2cc3c(cc21)OCO3", "note": "(stereo not drawn)", "values": [
      {"measurement": "IC50", "setting": "[1]", "result": 4.34, "unit": "µM"},
      {"measurement": "IC50", "setting": "[2]", "result": 15.6, "unit": "µM"}
    ]},
    {"smiles": "Cc1cc(C2=NNC(=O)Cc3cc4c(cc32)OCO4)cc(C)c1N", "values": [
      {"measurement": "IC50", "setting": "[1]", "result": "> 100", "unit": "µM"},
      {"measurement": "IC50", "setting": "[2]", "result": "> 100", "unit": "µM"}
    ]},
    {"smiles": "CNC(=O)N1N=C(c2ccc(N)cc2)c2cc3c(cc2C(C)C1=O)OCO3", "note": "(stereo not drawn)", "values": [
      {"measurement": "IC50", "setting": "[1]", "result": 15.8, "unit": "µM"},
      {"measurement": "IC50", "setting": "[2]", "result": 4.01, "unit": "µM"}
    ]},
    {"smiles": "Cc1cc(C2=NNC(=O)C(C)c3cc4c(cc32)OCCO4)ccc1N", "note": "(stereo not drawn)", "values": [
      {"measurement": "IC50", "setting": "[1]", "result": 1.23, "unit": "µM"},
      {"measurement": "IC50", "setting": "[2]", "result": 4.5, "unit": "µM"}
    ]},
    {"smiles": "CNC(=O)N1N=C(c2ccc(N)cc2)c2cc3c(cc2CC1=O)OCCO3", "values": [
      {"measurement": "IC50", "setting": "[1]", "result": 5.4, "unit": "µM"},
      {"measurement": "IC50", "setting": "[2]", "result": 7.78, "unit": "µM"}
    ]},
    {"smiles": "CC1C(=O)NN=C(c2ccc(N)c(Cl)c2)c2cc3c(cc21)OCCO3", "note": "(stereo not drawn)", "values": [
      {"measurement": "IC50", "setting": "[1]", "result": 18, "unit": "µM"},
      {"measurement": "IC50", "setting": "[2]", "result": 21.6, "unit": "µM"}
    ]},
    {"smiles": "Nc1ccc(C2=NNC(=O)C(Cc3ccccc3)c3cc4c(cc32)OCO4)cc1", "note": "(stereo not drawn)", "values": [
      {"measurement": "IC50", "setting": "[2]", "result": "> 100", "unit": "µM"}
    ]},
    {"smiles": "NS(=O)(=O)c1cccc2c1c([N+](=O)[O-])cc1nc(O)c(O)nc12", "note": "[NBQX]", "values": [
      {"measurement": "IC50", "setting": "Neuron", "result": 11.9, "unit": "µM"}
    ]},
    {"smiles": "CCC1C(=O)NN=C(c2ccc(N)cc2)c2cc3c(cc21)OCO3", "note": "(stereo not drawn)", "values": [
      {"measurement": "IC50", "setting": "[1]", "result": 17.1, "unit": "µM"},
      {"measurement": "IC50", "setting": "[2]", "result": 8.37, "unit": "µM"}
    ]},
    {"smiles": "CC1C(=O)NN=C(c2ccc(N)c(Cl)c2)c2cc3c(cc21)OCO3", "note": "(stereo not drawn)", "values": [
      {"measurement": "IC50", "setting": "[1]", "result": 7, "unit": "µM"},
      {"measurement": "IC50", "setting": "[2]", "result": 11.4, "unit": "µM"}
    ]}
  ]
}
